Series [1] can be described thus: Selectivity index, ratio of EC50 for murine macrophage J774 cells to EC50 for Trypanosoma brucei brucei 427 bloodstream forms. It counts as toxicity. The conditions noted are these: mouse; read-out: Ratio EC50.
Series [2] deals with Trypanosoma brucei brucei. Nature of the series: Antitrypanosomal activity against Trypanosoma brucei brucei 427 bloodstream forms after 24 hrs by propidium iodide dye based flow cytometry. Format: functional. The conditions noted are these: Trypanosoma brucei, 427, 24 h. Put shortly: (§1)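 Bloodstream T. b. brucei 427 grown in HMI-9 with 10% FBS, penicillin/streptomycin, 37 °C, 5% CO2. Exponential-phase cells seeded at 5x10^5/mL; compounds added from DMSO stocks, 1% v/v DMSO final. […] Exposure 24 h, then diluted into PBS/1% glucose with 2 µg/mL PI and counted by flow cytometry. Viability given as % of DMSO-treated cell count.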
(In general: Flow cytometry measures light scatter and fluorescence of single cells or particles in a stream.)

Series [3] deals with Trypanosoma brucei brucei. Nature of the series: Inhibition of Trypanosoma brucei brucei recombinant trypanothione synthetase using GSH/spermididine as substrate assessed as residual activity by measuring phosphate release from ATP at 30 uM after 15 mins by Biomol Green reagent based assay relative to control.
For a further series, the system named is Trypanosoma cruzi. Description: Inhibition of Trypanosoma cruzi recombinant trypanothione synthetase using GSH/spermididine as substrate assessed as residual activity by measuring phosphate release from ATP at 30 uM after 15 mins by Biomol Green reagent based assay relative to control.
Another series deals with Leishmania infantum. Nature of the series: Inhibition of Leishmania infantum recombinant trypanothione synthetase using GSH/spermididine as substrate assessed as residual activity by measuring phosphate release from ATP at 30 uM after 15 mins by Biomol Green reagent based assay relative to control.
Series [4] relates to Trypanosoma brucei brucei. Description: Antitrypanosomal activity against Trypanosoma brucei brucei 427 bloodstream forms infected CHO-K1 cells expressing redox biosensor hGrx-roGFP2 assessed as induction of hGrx-roGFP2 oxidation at 1 mM after 1 hr by flow cytometric method. It counts as functional. An outline of the steps:
(§2)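 Parasites induced with oxytetracycline for 24 h, then moved to 1x10^6/200 µL without inducer. Treated in triplicate for 1 h at 37 °C with 78–310 nM test compound, 1 mM menadione, 15 µM nifurtimox, 1 mM DTT or 1% DMSO. Half then given 1 mM DTT for 30 min more. PI at 2 µg/mL added; biosensor read at 488/530 nm in PI-negative cells only, as % reduction relative to DMSO.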

Series [5] has as its system Trypanosoma brucei brucei. Nature of the series: Antitrypanosomal activity against Trypanosoma brucei brucei 427 bloodstream forms infected CHO-K1 cells expressing redox biosensor hGrx-roGFP2 assessed as induction of hGrx-roGFP2 oxidation at 1 mM preincubated for 1 hr followed by DTT addition measured after 30 mins by flow cytometric method. It counts as functional. Put shortly: as §2

Series [6] has as its system Trypanosoma brucei brucei. Nature of the series: Antitrypanosomal activity against Trypanosoma brucei brucei 427 bloodstream forms infected CHO-K1 cells expressing redox biosensor rxYFP assessed as induction of rxYFP oxidation at 1 mM after 1 hr by propidium iodide based flow cytometry relative to control. Format: functional. Put shortly: (§3)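 CHO-K1 cells expressing rxYFP in DMEM with 10% FCS, given 400 µg/mL zeocin 48 h before the assay. Trypsinized cells seeded at 8x10^5/mL and treated in triplicate for 1 h at 37 °C with 1, 5 or 10 µM test compound, 1 mM menadione, H2O2 or DTT, or 1% DMSO. Some wells then given 1 mM DTT for 30 min. PI-negative cells analysed by flow cytometry (488/530 nm), as % reduction relative to DMSO.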

The subject of series [7] is Trypanosoma brucei brucei. Nature of the series: Antitrypanosomal activity against Trypanosoma brucei brucei 427 bloodstream forms infected CHO-K1 cells expressing redox biosensor rxYFP assessed as induction of rxYFP oxidation at 1 mM preincubated for 1 hr followed by DTT addition measured after 30 mins by propidium iodide based flow cytometry relative to control. Format: functional. An outline of the steps: as §3

Series [8] deals with Trypanosoma brucei brucei. Nature of the series: Antitrypanosomal activity against Trypanosoma brucei brucei 427 bloodstream forms at 5 uM after 24 hrs by propidium iodide dye based flow cytometry. As to conditions: for inhibition of growth at 5 µM: Trypanosoma brucei, 427, 24 h, read-out: GI. It counts as functional. Put shortly:
as §1

Series [9] concerns Trypanosoma brucei brucei. Description: Antitrypanosomal activity against Trypanosoma brucei brucei 427 bloodstream forms at 30 uM after 24 hrs by propidium iodide dye based flow cytometry. Format: functional. An outline of the steps:
as §1

pEC50: −log10 of the molar value. Activity calls are given as the source filed them. The rule behind the calls is not given here.

By pEC50 is commonly meant the negative decadic logarithm of the EC50, by convention in mol/L. Lower therefore signals a high EC50. On to `CCOC(=O)c1csc(NC(=O)c2csc(NC(=O)OC(C)(C)C)n2)n1`, for which, in series [1], the selectivity ratio turned out to be 3.5. Moreover, the pEC50 in series [2] was 4.86. The Activity in series [3] stood at 111%; in the series with Trypanosoma cruzi, 96.4%; in the series with Leishmania infantum it was 102%.
On the same counts, the results for `CCOC(=O)c1csc(NC(=O)c2csc(NC(=O)c3csc(C)n3)n2)n1` are 10.5, 5.30, 112%, 102% and 110%.
`CC1=CC(=O)c2ccccc2C1=O` [MENADIONE]: the Activity in series [4] was found to be 21%; in series [6], 70%. The outcome in series [5] and in series [7] was inactive.
`OO` [HYDROGEN PEROXIDE]: the Activity in series [6] turned out to be 25%. Further, the result in series [7] was inactive.
`Cc1nc(C(=O)Nc2nc(C(=O)O)cs2)cs1`: the inhibition of growth at 5 µM in series [8] worked out at 8.1%. The Activity in series [3] worked out at 96.6%; in the series with Trypanosoma cruzi it was 104%; in the series with Leishmania infantum, 102%.
In the case of `CCOC(=O)c1csc(NC(=O)c2csc(NC(=O)c3csc(N)n3)n2)n1`, the selectivity ratio in [1] was 19.6. Further, the pEC50 in series [2] is 5.26. In addition, the Activity in series [3] is 100%; in the series on Trypanosoma cruzi, 96.2%; in the series on Leishmania infantum, 99.8%.
For `CCOC(=O)c1csc(NC(=O)c2csc(NC(C)=O)n2)n1`, in that order: 7.4, 5.02, 102%, 98.1% and 82.8%.
Take `CC(C)(C)OC(=O)Nc1nc(C(=O)Nc2nc(C(=O)O)cs2)cs1`: the inhibition of growth at 5 µM in [8] is 10.8%. Besides, the Activity was found to be 100% in series [3], 105% in the series with Trypanosoma cruzi and 89.9% with Leishmania infantum.
For the compound `O=c1[nH]c2cc3no[n+]([O-])c3cc2[nH]1`, the Activity in the series on Trypanosoma cruzi was 64.9%.
As for `CCOC(=O)c1csc(NC(=O)c2csc(N)n2)n1`, the inhibition of growth at 5 µM in series [8] came out at 25.6%. Moreover, the Activity was found to be 111% in series [3], 97.5% in the series on Trypanosoma cruzi and 89.5% with Leishmania infantum.
With `CC1CS(=O)(=O)CCN1/N=C/c1ccc([N+](=O)[O-])o1` (stereo unspecified) [NIFURTIMOX], the selectivity ratio in series [1] turned out to be 10. In series [2], the negative logarithm of the EC50 (pEC50) was 4.82.
`CC(=O)Nc1nc(C(=O)Nc2nc(C(=O)Nc3nc(C(=O)O)cs3)cs2)cs1`: in series [8], the “growth inhibition (GI)” value is “inactive”. Besides, the result in series [9] was inactive. Further, the Activity amounted to 103% in series [3], 102% with Trypanosoma cruzi and 83.6% in the series on Leishmania infantum.
Take `O[C@H](CS)[C@H](O)CS`: the result in series [4] was inactive.
On to `CNCCNC(=O)CN1C(=O)Cc2c([nH]c3ccc(Br)cc23)-c2ccc(Cl)cc21`, for which the Activity in series [3] stood at 49.4%; in the series on Leishmania infantum, 57.1%.
For the compound `CCOC(=O)c1csc(NC(=O)c2csc(NC(=O)c3csc(NC(C)=O)n3)n2)n1`, the selectivity ratio in [1] worked out at 29.1. The pEC50 in series [2] was 5.27. Also, the Activity in [3] was determined as 93.7%; with Trypanosoma cruzi it was 96.3%; with Leishmania infantum it was 105%.
Consider `CCOC(=O)c1csc(NC(=O)c2csc(C)n2)n1`, for which the “growth inhibition (GI)” value in series [8] is “inactive”. In addition, the Activity in series [3] amounted to 95.2%; in the series on Trypanosoma cruzi, 99.7%; in the series on Leishmania infantum, 98.5%.
As to `CC(=O)Nc1nc(C(=O)Nc2nc(C(=O)O)cs2)cs1`, the inhibition of growth at 5 µM in [8] amounted to 20%. Further, the results for the Activity (in series [3]; in the series with Trypanosoma cruzi; in the series with Leishmania infantum) were 108%, 99% and 102%, respectively.
On the same counts, the results for `CC(C)(C)OC(=O)Nc1nc(C(=O)Nc2nc(C(=O)Nc3nc(C(=O)O)cs3)cs2)cs1` are 22.7%, 112%, 112% and 116%.

For the origin of these results see ChEMBL document CHEMBL3994590, “In vitro activity and mode of action of distamycin analogues against African trypanosomes” (Eur J Med Chem, 2017).
